Laboratory results: ChEMBL document CHEMBL4257585, “Structure-Activity Relationships of Photoswitchable Diarylethene-Based β-Hairpin Peptides as Membranolytic Antimicrobial and Anticancer Agents” (J Med Chem, 2018)
≈ marks a conversion by molar mass, not a printed value.

What was measured:
[1] = tested on: Escherichia coli; assay: Antimicrobial activity against Escherichia coli DSM 1103 after 22 hrs by resazurin dye based spectrophotometry; format: functional; conditions: DSM 1103, 22 h
How it was run: (§1)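 2-fold broth microdilution in Mueller–Hinton medium; peptide stocks 1024 μg/mL in 50% ethanol. Exponential-phase cultures diluted to OD550 0.2, then 1:100 (B. subtilis) or 1:1000 (E. coli), giving 5 × 10^5 CFU/mL per well. Incubated 22 h, 37 °C, static; then resazurin (0.2 mg/mL solution) added for 2 h at 37 °C, read visually and spectrophotometrically. Tested in both photoforms.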

[2] = Therapeutic index, ratio of HC50 for human RBC to MIC for Escherichia coli DSM 1103; format: toxicity; conditions: human red blood cells versus Escherichia coli DSM 1103
How it was run: (§2)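 Ratio of HC50 (RBC) to HeLa IC50 or to MIC against B. subtilis or E. coli; values measured in mg/mL and recalculated to μM, 2-fold dilution without curve fitting, accuracy within a factor of 2.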

[3] = Therapeutic index, ratio of HC50 for human RBC to MIC for Bacillus subtilis DSM 347; format: toxicity; conditions: human red blood cells versus Bacillus subtilis DSM 347; how it was run: as §2
[4] = Selective ratio of HC50 for human RBC to IC50 for human HeLa cells; format: toxicity; conditions: human red blood cells versus HeLa cells; how it was run: as §2
[5] = Hemolytic activity against human RBC assessed as hemolysis after 30 mins by colorimetric method; format: ADME, cell-based, Erythrocyte; conditions: human red blood cells (erythrocytes)
How it was run: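 Human erythrocytes washed twice in isotonic 172 mM Tris-HCl, pH 7.6; peptides dissolved in DMSO, diluted in buffer, two independent 10-step 2-fold series from 256 or 192 μg/mL. HC50 extrapolated as 50% hemolysis concentration.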

[6] = tested on: HeLa; assay: Cytotoxicity against human HeLa cells assessed as reduction in cell viability after 24 hrs by MTT assay; format: functional, cell-based
How it was run: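 HeLa cells seeded at about 5 × 10^4 cells/mL in DMEM with 10% FBS, 2 mM glutamine, gentamicin; 24 h adaptation (37 °C, 5% CO2), then 24 h peptide exposure. MTT 4 h, formazan in DMSO read at 570 nm. 2-fold series 256–0.5 (open) or 512–1 μg/mL (closed), four repetitions; IC50 extrapolated from killing curves. Closed form handled in dim light.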

[7] = tested on: Bacillus subtilis; assay: Antimicrobial activity against Bacillus subtilis DSM 347 after 22 hrs by resazurin dye based spectrophotometry; format: functional; conditions: DSM 347, 22 h; how it was run: as §1

`CC(C)C[C@@H]1NC(=O)[C@H](CCCCN)NC(=O)[C@H](C(C)C)NC(=O)C2=CC3=C4CCCC4=C4C=C(S[C@]4(C)[C@@]3(C)S2)C(=O)[C@H]2CCCN2C(=O)[C@H](C(C)C)NC(=O)[C@H](CCCCN)NC(=O)[C@H](C(C)C)NC(=O)[C@H](CC(C)C)NC(=O)[C@@H](CCCCN)NC(=O)[C@@H]2CCCN2C(=O)[C@@H](Cc2ccccc2)NC(=O)[C@H](C(C)C)NC(=O)[C@H](CCCCN)NC1=O` gave an MIC [1] of 73 µM (≈ 129 µg/mL), a selectivity ratio [2] of 0.2 and a selectivity ratio [3] of 7. For the same molecule, the selectivity ratio [4] was 0.8, the HC50 at 0.5 h [5] was 14 µM and the IC50 [6] was 18 µM. For the same molecule, the MIC [7] was 2 µM (≈ 3.53 µg/mL).
Molecule `CC(C)C[C@@H]1NC(=O)[C@H](CCCCN)NC(=O)[C@H](C(C)C)NC(=O)[C@@H]2CCCN2C(=O)[C@@H](Cc2ccccc2)NC(=O)[C@H](CC(C)C)NC(=O)[C@H](CCCCN)NC(=O)[C@H](C(C)C)NC(=O)[C@H](CCCCN)NC(=O)C2=CC3=C4CCCC4=C4C=C(S[C@]4(C)[C@@]3(C)S2)C(=O)[C@H]2CCCN2C(=O)[C@H](CCCCN)NC1=O` has an MIC [1] of 164 µM (≈ 257 µg/mL), a selectivity ratio [2] of 0.4 and a selectivity ratio [3] of 3.1. The selectivity ratio [4] was 0.8, the HC50 at 0.5 h [5] was 65 µM and the IC50 [6] was 82 µM. The MIC [7] was 21 µM (≈ 32.9 µg/mL).
Work on `Cc1sc2cc1C1=C(CCC1)c1cc(sc1C)C(=O)[C@H]1CCCN1C(=O)[C@H](C)NC(=O)[C@H](CCCN)NC(=O)[C@H](C(C)C)NC(=O)[C@@H]1CCCN1C(=O)[C@@H](Cc1ccccc1)NC(=O)[C@H](CC(C)C)NC(=O)[C@H](CCCN)NC(=O)[C@H](C)NC2=O` yielded an MIC [1] of 106 µM (≈ 128 µg/mL), a selectivity ratio [2] of 0.8 and a selectivity ratio [3] of 12.4. For the same molecule, the selectivity ratio [4] was 2.2, the HC50 at 0.5 h [5] was 87 µM and the IC50 [6] was 40 µM. For the same molecule, the MIC [7] was 7 µM (≈ 8.47 µg/mL).
Work on `CC(C)C[C@@H]1NC(=O)[C@H](CCCN)NC(=O)[C@H](CCCN)NC(=O)C2=CC3=C4CCCC4=C4C=C(S[C@]4(C)[C@@]3(C)S2)C(=O)[C@H]2CCCN2C(=O)[C@H](CC(C)C)NC(=O)[C@H](CCCN)NC(=O)[C@H](C(C)C)NC(=O)[C@@H]2CCCN2C(=O)[C@@H](Cc2ccccc2)NC1=O` yielded an MIC [1] of 12 µM (≈ 15.5 µg/mL), a selectivity ratio [2] of 1.4 and a selectivity ratio [3] of 5.7. It also gave a selectivity ratio [4] of 1.4, an HC50 at 0.5 h [5] of 17 µM and an IC50 [6] of 12 µM. The MIC [7] was 3 µM (≈ 3.89 µg/mL).
For `CC(C)C[C@@H]1NC(=O)C2=CC3=C4CCCC4=C4C=C(S[C@]4(C)[C@@]3(C)S2)C(=O)[C@H]2CCCN2C(=O)[C@H](C(C)C)NC(=O)[C@H](CCCCN)NC(=O)[C@H](CC(C)C)NC(=O)[C@H](CCCCN)NC(=O)[C@@H]2CCCN2C(=O)[C@@H](Cc2ccccc2)NC(=O)[C@H](CCCCN)NC(=O)[C@H](C(C)C)NC(=O)[C@H](CCCCN)NC1=O`, the MIC [1] was 164 µM (≈ 257 µg/mL), the selectivity ratio [2] was 0.5 and the selectivity ratio [3] was 8.2. It also gave a selectivity ratio [4] of 1, an HC50 at 0.5 h [5] of 82 µM and an IC50 [6] of 82 µM. The MIC [7] was 10 µM (≈ 15.7 µg/mL).
For `Cc1sc2cc1C1=C(CCC1)c1cc(sc1C)C(=O)[C@H]1CCCN1C(=O)[C@H](CCCCN)NC(=O)[C@H](CC(C)C)NC(=O)[C@H](CCCCN)NC(=O)[C@H](C(C)C)NC(=O)[C@@H]1CCCN1C(=O)[C@@H](Cc1ccccc1)NC(=O)[C@H](CC(C)C)NC(=O)[C@H](CCCCN)NC(=O)[C@H](C(C)C)NC(=O)[C@H](CCCCN)NC2=O`, the MIC [1] was 21 µM (≈ 32.9 µg/mL), the selectivity ratio [2] was 0.2 and the selectivity ratio [3] was 4. It also gave a selectivity ratio [4] of 0.1, an HC50 at 0.5 h [5] of 4 µM and an IC50 [6] of 41 µM. For the same molecule, the MIC [7] was 1 µM (≈ 1.57 µg/mL).
Molecule `Cc1sc2cc1C1=C(CCC1)c1cc(sc1C)C(=O)[C@H]1CCCN1C(=O)[C@H](CC(C)C)NC(=O)[C@H](CCCN)NC(=O)[C@H](C(C)C)NC(=O)[C@@H]1CCCN1C(=O)[C@@H](Cc1ccccc1)NC(=O)[C@H](CC(C)C)NC(=O)[C@H](CCCN)NC(=O)[C@H](CCCN)NC2=O` has an MIC [1] of 25 µM (≈ 32.4 µg/mL), a selectivity ratio [2] of 0.5 and a selectivity ratio [3] of 6. For the same molecule, the selectivity ratio [4] was 2, the HC50 at 0.5 h [5] was 12 µM and the IC50 [6] was 6 µM. The MIC [7] was 2 µM (≈ 2.59 µg/mL).
`CC(C)C[C@@H]1NC(=O)[C@H](CCCN)NC(=O)[C@H](C)NC(=O)C2=CC3=C4CCCC4=C4C=C(S[C@]4(C)[C@@]3(C)S2)C(=O)[C@H]2CCCN2C(=O)[C@H](C)NC(=O)[C@H](CCCN)NC(=O)[C@H](C(C)C)NC(=O)[C@@H]2CCCN2C(=O)[C@@H](Cc2ccccc2)NC1=O` showed an MIC [1] of 212 µM (≈ 257 µg/mL), a selectivity ratio [2] of 0.8 and a selectivity ratio [3] of 4.4. For the same molecule, the selectivity ratio [4] was 1.7, the HC50 at 0.5 h [5] was 175 µM and the IC50 [6] was 106 µM. It also gave an MIC [7] of 40 µM (≈ 48.4 µg/mL).
